# Results from ChEMBL document CHEMBL1149419, “Peptide-mediated cell transport of water soluble porphyrin conjugates” (J Med Chem, 2006).
# *1 amine or outer side, *2 acyl side, *3 side chain or, on linkers, in order; H or OH if unused. Where a SMILES comes first, the peptide text is derived from it. [ ]: non-standard residue; d: D form. The star is where a group is joined. X1 = O=C(COCC(=O)*)Nc1ccc(-c2c3nc(c(-c4ccccc4)c4ccc([nH]4)c(-c4ccccc4)c4nc(c(-c5ccccc5)c5ccc2[nH]5)C=C4)C=C3)cc1; NH(CH2CH2O)6CH2CO = O=C(COCCOCCOCCOCCOCCOCCN[*:1])[*:2]
# Tests used:
# HEp-2 [1] = experiment: Cellular uptake in human HEp2 cells at 10 uM; format: ADME, cell-based; settings: hep-2, 10 µM
# Procedure, shortened: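 HEp2 cells seeded at 10 000 per well and grown overnight, then exposed to 10 µM conjugate (diluted into medium from 10 mM water stocks) for 0, 1, 2, 4, 8 and 24 h. After PBS wash, cells lysed in 0.25% Triton X-100/PBS. Conjugate quantified by fluorescence at 410/650 nm (ex/em), and cell number by CyQuant.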
# HEp-2 [2] = experiment: Dark cytotoxicity against human HEp2 cells at 100 uM; format: functional, cell-based
# Procedure, shortened: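 HEp2 cells seeded at 10 000 per well and allowed 36-48 h to attach. They were given increasing conjugate concentrations up to 100 µM and incubated overnight without light. Viability was read with Cell Titer Blue fluorescence at 520/584 nm and normalized to untreated cells (100%) and 0.2% saponin-treated cells (0%).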
# HEp-2 [3] = experiment: Phototoxicity against human HEp2 cells at 10 uM; format: cell-based
# Procedure, shortened: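 HEp2 cells seeded and attached 36-48 h, then loaded overnight with conjugate at 0, 0.625, 1.25, 2.5, 5 and 10 µM. Medium was swapped for medium with 50 mM HEPES pH 7.4. Cells were irradiated on ice for 10 min with a 100 W halogen lamp through a 610 nm long-pass filter and a water IR filter, about 0.5 J/cm2. After overnight incubation, viability was read by Cell Titer Blue.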
# [4] = Homo sapiens, HEp-2, read-out: IC50
SMILES,Activity (HEp-2 [1]),IC50 (HEp-2 [2]; [4]),IC50 (HEp-2 [3]; hep-2),"IC50 (HEp-2 [3]; Homo sapiens, HEp-2, light or radiation study, read-out: IC50)",IC50 (HEp-2 [2]; hep-2)
N=C(N)NCCC[C@H](NC(=O)CNC(=O)COCCOCCOCCOCCOCCOCCNC(=O)COCC(=O)Nc1ccc(-c2c3nc(c(-c4ccccc4)c4ccc([nH]4)c(-c4ccccc4)c4nc(c(-c5ccccc5)c5ccc2[nH]5)C=C4)C=C3)cc1)C(=O)N[C@@H](CCCN=C(N)N)C(=O)N[C@@H](CCCN=C(N)N)C(=O)N[C@@H](CCCN=C(N)N)C(=O)N[C@@H](CCCN=C(N)N)C(=O)N[C@@H](CCCNC(=N)N)C(=O)N[C@@H](CCCNC(=N)N)C(=O)N[C@@H](CCCN=C(N)N)C(=O)O,Active,75 µM,Active,–,–
CC(C)[C@H](NC(=O)[C@H](CCCCN)NC(=O)[C@H](CCCN=C(N)N)NC(=O)[C@H](CCCCN)NC(=O)[C@H](CCCCN)NC(=O)[C@H](CCCCN)NC(=O)[C@@H]1CCCN1C(=O)CNC(=O)COCCOCCOCCOCCOCCOCCNC(=O)COCC(=O)Nc1ccc(-c2c3nc(c(-c4ccccc4)c4ccc([nH]4)c(-c4ccccc4)c4nc(c(-c5ccccc5)c5ccc2[nH]5)C=C4)C=C3)cc1)C(N)=O (X1-[NH(CH2CH2O)6CH2CO]GPKKKRKV-NH2),Active,90 µM,–,1.5 µM,–
NCCCC[C@H](NC(=O)[C@H](CCCN=C(N)N)NC(=O)CNC(=O)COCC(=O)NCCOCCOCCOCCOCCOCCOCCOCCNC(=O)COc1ccc(-c2c3nc(c(-c4ccc(OCC(=O)O)cc4)c4ccc([nH]4)c(-c4ccc(OCC(=O)O)cc4)c4nc(c(-c5ccc(OCC(=O)O)cc5)c5ccc2[nH]5)C=C4)C=C3)cc1)C(=O)N[C@@H](CCCCN)C(=O)N[C@@H](CCCN=C(N)N)C(=O)N[C@@H](CCCN=C(N)N)C(=O)N[C@@H](CCC(N)=O)C(=O)N[C@@H](CCCN=C(N)N)C(=O)N[C@@H](CCCN=C(N)N)C(=O)N[C@@H](CCCN=C(N)N)C(=O)N1CCC[C@H]1C(=O)N1CCC[C@H]1C(=O)N[C@@H](CCC(N)=O)C(N)=O,Active,–,Not Active,–,Not Active
CC(C)[C@H](NC(=O)[C@H](CCCCN)NC(=O)[C@H](CCCN=C(N)N)NC(=O)[C@H](CCCCN)NC(=O)[C@H](CCCCN)NC(=O)[C@H](CCCCN)NC(=O)[C@@H]1CCCN1C(=O)CNC(=O)COCC(=O)NCCOCCOCCOCCOCCOCCOCCOCCNC(=O)COc1ccc(-c2c3nc(c(-c4ccc(OCC(=O)O)cc4)c4ccc([nH]4)c(-c4ccc(OCC(=O)O)cc4)c4nc(c(-c5ccc(OCC(=O)O)cc5)c5ccc2[nH]5)C=C4)C=C3)cc1)C(N)=O,Active,–,Not Active,–,Not Active
NCCCC[C@H](NC(=O)[C@H](CCCN=C(N)N)NC(=O)CNC(=O)COCCOCCOCCOCCOCCOCCNC(=O)COCC(=O)Nc1ccc(-c2c3nc(c(-c4ccccc4)c4ccc([nH]4)c(-c4ccccc4)c4nc(c(-c5ccccc5)c5ccc2[nH]5)C=C4)C=C3)cc1)C(=O)N[C@@H](CCCCN)C(=O)N[C@@H](CCCN=C(N)N)C(=O)N[C@@H](CCCN=C(N)N)C(=O)N[C@@H](CCC(N)=O)C(=O)N[C@@H](CCCN=C(N)N)C(=O)N[C@@H](CCCN=C(N)N)C(=O)N[C@@H](CCCN=C(N)N)C(=O)N1CCC[C@H]1C(=O)N1CCC[C@H]1C(=O)N[C@@H](CCC(N)=O)C(N)=O,Active,30 µM,Active,–,–
